From ChEMBL document CHEMBL1177836, “New quinoxaline 1, 4-di-N-oxides: anticancer and hypoxia-selective therapeutic agents” (Eur J Med Chem, 2010) come the findings set out here.

In brackets after ≈: the same amount, converted by molar mass.

The subject of test [1] is Ehrlich. As to the kind of experiment: Cytotoxicity against mouse EAC cells in hypoxic condition assessed as concentration required for 1% cell survival.
Test [2] can be described thus: Cytotoxicity against mouse EAC cells in aerobic condition by trypan blue exclusion assay. It is filed as functional, cell-based. The following applies: Ehrlich. In outline: (§1)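 EAC cells aspirated from ascitic fluid of pre-inoculated female Swiss albino mice, suspended at 2.5×10⁶ cells/ml. Compounds freshly diluted in DMSO, 0.1 ml added per tube. Parallel aerobic and anaerobic tube sets; anaerobic tubes gassed with N₂ throughout. Incubation 2 h, then centrifugation. Trypan blue exclusion with haemocytometer counts; % viability = unstained cells/total cells × 100. DMSO-only negative control.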

Test [3] is described as follows: Cytotoxicity against mouse EAC cells in hypoxic condition by trypan blue exclusion assay. It is filed as functional, cell-based. To be noted: Ehrlich. In short, it runs like this: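 EAC suspension (2.5×10⁶ cells/ml, from ascitic fluid of pre-inoculated female Swiss albino mice) exposed 2 h to DMSO-dissolved compounds over 1–100 µg/ml, in air or under continuous N₂. Viability by trypan blue exclusion, haemocytometer counts. IC50 taken as the concentration causing 50% mortality in net cell numbers.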

A short description of test [4]: Cytotoxicity against mouse EAC cells in hypoxic condition assessed as cell viability at 1 ug/ml after 2 hrs by trypan blue exclusion assay. In kind it is functional. The following applies: Ehrlich, read-out: Activity. In outline:
as §1

Test [5] in a line: Cytotoxicity against mouse EAC cells in hypoxic condition assessed as cell viability at 25 ug/ml after 2 hrs by trypan blue exclusion assay. In kind it is functional. To be noted: Ehrlich, read-out: Activity. In short, it runs like this:
as §1

Test [6] is described as follows: Cytotoxicity against mouse EAC cells in aerobic condition assessed as cell viability at 1 ug/ml after 2 hrs by trypan blue exclusion assay. In kind it is functional. The following applies: Ehrlich, read-out: Activity. In outline:
as §1

A short description of test [7]: Cytotoxicity against mouse EAC cells in aerobic condition assessed as cell viability at 5 ug/ml after 2 hrs by trypan blue exclusion assay. In kind it is functional. The following applies: Ehrlich, read-out: Activity. In outline:
as §1

In test [8] the test system is HepG2. As to the kind of experiment: Growth inhibition of human HepG2 cells after 48 hrs by SRB assay. It is filed as functional, cell-based. The following applies: HepG2, 48 h. In outline: (§2)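 Cells plated at 10⁴ per well and allowed 24 h to attach. Compounds dissolved in DMSO were added at 0.1, 2.5, 5 and 10 µg/ml and incubated 48 h at 37 °C under 5% CO₂. Cells were then fixed, washed and stained with sulforhodamine B, and colour intensity was read on an ELISA reader.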
Background: Sulforhodamine B stains cellular protein and so reports cell mass.

The nature of test [9]: Cytotoxicity against mouse EAC cells in hypoxic condition assessed as cell viability at 50 ug/ml after 2 hrs by trypan blue exclusion assay. In kind it is functional. The following applies: Ehrlich, read-out: Activity. In outline: as §1
Test [10] in a line: Cytotoxicity against mouse EAC cells in aerobic condition assessed as cell viability at 25 ug/ml after 2 hrs by trypan blue exclusion assay. In kind it is functional. To be noted: Ehrlich, read-out: Activity. In outline: as §1
A short description of test [11]: Cytotoxicity against mouse EAC cells in hypoxic condition assessed as cell viability at 5 ug/ml after 2 hrs by trypan blue exclusion assay. The following applies: Ehrlich, read-out: Activity. It is filed as functional. In outline: as §1
The nature of test [12]: Ratio of IC50 for mouse EAC cells in aerobic condition to IC50 for mouse EAC cells in hypoxic condition.
Test [13] in a line: Cytotoxicity against mouse EAC cells in hypoxic condition assessed as cell viability at 10 ug/ml after 2 hrs by trypan blue exclusion assay. To be noted: Ehrlich, read-out: Activity. In kind it is functional. In outline: as §1
The nature of test [14]: Cytotoxicity against mouse EAC cells in aerobic condition assessed as cell viability at 50 ug/ml after 2 hrs by trypan blue exclusion assay. It is filed as functional. To be noted: Ehrlich, read-out: Activity. In short, it runs like this:
as §1

Test [15] is described as follows: Cytotoxicity against mouse EAC cells in aerobic condition assessed as cell viability at 100 ug/ml after 2 hrs by trypan blue exclusion assay. It is filed as functional. The following applies: Ehrlich, read-out: Activity. In short, it runs like this:
as §1

The nature of test [16]: Cytotoxicity against mouse EAC cells in aerobic condition assessed as cell viability at 10 ug/ml after 2 hrs by trypan blue exclusion assay. The following applies: Ehrlich, read-out: Activity. It is filed as functional. In outline: as §1
A short description of test [17]: Cytotoxicity against mouse EAC cells in hypoxic condition assessed as cell viability at 100 ug/ml after 2 hrs by trypan blue exclusion assay. It is filed as functional. To be noted: Ehrlich, read-out: Activity. In outline:
as §1

Test [18] deals with U-251. Briefly: Growth inhibition of human U251 cells after 48 hrs by SRB assay. It is filed as functional, cell-based. To be noted: U-251, 48 h. In short, it runs like this:
as §2

The IC50 is the concentration that inhibits the measured activity by half. Low values mean greater potency, high ones weaker potency. Regarding `CNc1c(C#N)[n+]([O-])c2cc(Cl)ccc2[n+]1[O-]`, the Potency in [1] is > 100 µg/mL. In addition, the IC50 is > 100 µg/mL in [2], > 100 µg/mL in test [3], 4.75 µg/mL (≈ 19 µM) in test [8] and > 10 µg/mL in [18]. Besides, the viability at 1 µg/mL in test [4] came out at 99.5%; in [6], 100%. Also, the viability at 25 µg/mL in test [5] is 90.6%; in test [10], 94%. The viability at 5 µg/mL in test [7] and in test [11] was 96% each time. Besides, the values for the viability at 50 µg/mL in test [9] and in [14] were 81.4% and 82.7%, respectively. Further, the HCR (IC50 air/IC50 hypoxia ratio) in test [12] was > 1. Besides, the viability at 10 µg/mL in test [13] is 92.7%; in [16], 96.7%. Moreover, the values for the viability at 100 µg/mL in test [15] and in test [17] were 89% and 72%, respectively.

Turning to `CC(=O)N(C(C)=O)c1c(C#N)[n+]([O-])c2cc(Cl)ccc2[n+]1[O-]`, the Potency in [1] amounted to 22 µg/mL (≈ 68.6 µM). Besides, the IC50 in [2] is > 100 µg/mL; in [3] it was 2.5 µg/mL (≈ 7.8 µM); in [8] it was 5.69 µg/mL (≈ 17.7 µM); in test [18], > 10 µg/mL. For the same compound, the viability at 1 µg/mL in test [4] was determined as 75.4%; in test [6] it was 99.6%. Besides, the viability at 25 µg/mL in test [5] worked out at 3%; in [10], 80.7%. The viability at 5 µg/mL in test [7] amounted to 99%; in [11] it was 30.3%. The viability at 50 µg/mL in test [9] stood at 1.3%; in test [14], 78.9%. The HCR (IC50 air/IC50 hypoxia ratio) in test [12] was > 40. Besides, the values for the viability at 10 µg/mL in test [13] and in test [16] were 12.6% and 83.9%, respectively. For the same compound, the viability at 100 µg/mL in [15] stood at 77.7%; in test [17], 0%.
